Series [1] deals with CAL-51. Kind of series: Antiproliferative activity against human CAL51 cells assessed as reduction in cell viability after 3 days by CellTiter-Glo reagent-based luminescent assay. Format: functional. Conditions: CAL-51, 72 h. In general terms: In ATP-based viability assays light output follows the ATP content of the culture.
Series [2] in a line: AUC in rat at 10 mg/kg, po. Format: ADME, organism-based. Conditions: in vivo. An outline of the steps: (§1)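 Rat oral PK at 10 mg/kg. Compound is given as a solution in CMCT (0.5% CMC/0.25% tween-80) or formulated in 5% TPGS, 10% captisol, 50 mM citrate buffer. Cmax and AUC are recorded.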
The target of series [3] is T1, Dual specificity protein kinase TTK (Homo sapiens, UniProt P33981).
T1 sequence (P33981 whole entry): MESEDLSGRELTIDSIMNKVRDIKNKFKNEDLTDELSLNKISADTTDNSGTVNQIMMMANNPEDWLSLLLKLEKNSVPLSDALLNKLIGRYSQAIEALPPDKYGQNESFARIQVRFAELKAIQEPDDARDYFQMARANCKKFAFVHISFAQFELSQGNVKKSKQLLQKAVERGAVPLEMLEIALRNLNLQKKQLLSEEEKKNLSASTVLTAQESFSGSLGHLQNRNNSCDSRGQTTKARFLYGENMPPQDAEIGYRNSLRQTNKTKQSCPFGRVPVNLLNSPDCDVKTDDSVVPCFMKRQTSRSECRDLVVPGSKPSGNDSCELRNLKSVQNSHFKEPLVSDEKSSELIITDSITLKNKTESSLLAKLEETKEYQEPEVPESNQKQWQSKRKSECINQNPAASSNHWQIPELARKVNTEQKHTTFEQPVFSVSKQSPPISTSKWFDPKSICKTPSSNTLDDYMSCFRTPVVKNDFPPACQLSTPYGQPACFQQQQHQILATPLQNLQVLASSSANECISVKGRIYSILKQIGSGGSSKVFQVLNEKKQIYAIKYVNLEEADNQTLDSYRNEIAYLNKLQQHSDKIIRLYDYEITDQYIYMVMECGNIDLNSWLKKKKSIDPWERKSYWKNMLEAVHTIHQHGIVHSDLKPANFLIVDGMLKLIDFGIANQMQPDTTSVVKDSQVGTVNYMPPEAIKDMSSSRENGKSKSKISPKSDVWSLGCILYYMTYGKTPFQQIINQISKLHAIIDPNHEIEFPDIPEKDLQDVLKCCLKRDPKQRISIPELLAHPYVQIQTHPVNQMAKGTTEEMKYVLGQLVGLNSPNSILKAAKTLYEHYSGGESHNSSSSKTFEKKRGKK
Kind of series: Inhibition of Kinase Tracer 236 binding to recombinant human full-length GST-tagged TTk expressed in baculovirus expression system measured after 1 hr by LanthaScreen Eu--kinase binding assay. (Time-resolved FRET reads energy transfer from a long-lived donor to a nearby acceptor.)

A short description of series [4]: Metabolic stability in human liver S9 fraction assessed as parent compound remaining after 60 mins. Format: ADME, subcellular. Conditions: read-out: Stability.
A short description of series [5]: AUC in CB17 SCID mouse at 30 mg/kg, po. Format: ADME, organism-based. The note with it: in vivo. An outline of the steps: (§2)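 Oral PK in SCID mice at 30 mg/kg. Compound is formulated either in CMCT (0.5% CMC/0.25% tween-80) or in 5% TPGS, 10% captisol, 50 mM citrate buffer, depending on compound. Cmax and AUC are measured.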
In series [6] the target is T1, Dual specificity protein kinase TTK. Kind of series: Inhibition of TTK autophosphorylation in human CAL51 cells by radioimmuno-precipitation assay. Format: cell-based.
A short description of series [7]: Cmax in rat at 10 mg/kg, po. Also on record: dose 10 mg/kg, route oral. The note with it: in vivo. Format: ADME, organism-based. An outline of the steps:
as §1

The nature of series [8]: Cmax in CB17 SCID mouse at 30 mg/kg, po. Format: ADME, organism-based. The arrangement: dose 30 mg/kg, route oral. Conditions: in vivo. An outline of the steps:
as §2

Series [9] is described as follows: Toxicity in CB17 SCID mouse xenografted with human CAL51 cells assessed as body weight loss at 5 mg/kg, iv q4d and measured up to 31 days relative to control. Format: organism-based. Conditions: in vivo, 744 h.
The subject of series [10] is CAL-51. Kind of series: Antitumor activity against human CAL51 cells xenografted in CB17 SCID mouse assessed as tumor growth inhibition at 5 mg/kg, iv q4d and measured twice per week up to 31 days by caliper method relative to control. Format: functional. The note with it: CAL-51, iv, 744 h, read-out: TGI. On the technique in general: A xenograft is tissue or cells of one species grown in another, often human tumour cells in immunodeficient mice.

Series [11] is described as follows: Oral bioavailability in rat at 5 mg/kg. The note with it: in vivo.

The values that follow come from ChEMBL document CHEMBL4346709, “Design and Optimization Leading to an Orally Active TTK Protein Kinase Inhibitor with Robust Single Agent Efficacy” (J Med Chem, 2019).

Each structure is given as a SMILES string.

The term IC50 denotes the concentration at which inhibition is half-maximal. Broadly, the AUC is the area under the concentration-time curve, a measure of exposure. The Cmax is the maximum level reached in the sampled fluid or tissue. Broadly, the bioavailability is the share of a dose that reaches the circulation, judged against a reference dose that is usually intravenous. A lower bioavailability goes with poor availability.

With `COc1cc(C(=O)N(C)C)ccc1Nc1nc(O[C@H]2CC[C@@](C)(O)CC2)c2cc[nH]c2n1`, the concentration for half-maximal inhibition (IC50) in the series with CAL-51 [1] turned out to be 44 nM; in series [3], 0.7 nM. Also, in [2], the AUC was 21.8 µM·h.
In the case of `COc1cc(C(=O)N(C)C)ccc1Nc1nc(OC2CCOCC2)c2cc[nH]c2n1`, the figures for the IC50 (in the series on CAL-51 [1]; in [3]) were 198 nM and 1 nM, respectively.
For the molecule `CN(C)C(=O)c1ccc(Nc2nc(O[C@H]3CC[C@@](C)(O)CC3)c3cc[nH]c3n2)c(OCC(F)(F)F)c1`, in the series on CAL-51 [1], the IC50 amounted to 15 nM. Also, the area under the curve (AUC) in series [2] came to 16.1 µM·h.
Take `COc1cc(N2CCN(C(=O)CO)CC2)ccc1Nc1nc(O[C@H]2CCOC(C)(C)C2)c2cc[nH]c2n1`: the half-maximal inhibitory concentration (IC50) is 37 nM in the series on CAL-51 [1], 16 nM in series [6] and 1.3 nM in series [3]. In series [4], the remaining at 1 h was 79%. In addition, the AUC in [5] was 17.6 µM·h; in [2] it was 9.5 to 9.52 µM·h. The Cmax in [7] was 2.53 µM; in [8], 9.86 µM.
On to `CCOc1cc(C(=O)N(C)C)ccc1Nc1nc(O[C@H]2CC[C@@](C)(O)CC2)c2cc[nH]c2n1`, for which the half-maximal inhibitory concentration (IC50) in the series on CAL-51 [1] was found to be 26 nM.
For the molecule `COc1cc(N2CCN(C3COC3)CC2)ccc1Nc1nc(O[C@H]2CCOC(C)(C)C2)c2cc[nH]c2n1`, the concentration for half-maximal inhibition (IC50) in the series with CAL-51 [1] came out at 84 nM; in series [6], 44 nM; in series [3], 2.5 nM. Moreover, in [4], the remaining at 1 h turned out to be 85%. Moreover, the results for the exposure (AUC) in [5] and in [2] were 35.3 µM·h and 24 µM·h, respectively. Further, the highest concentration (Cmax) in series [7] is 4.43 µM; in series [8] it was 11.8 µM.
Regarding `COc1cc(C(=O)N(C)C)ccc1Nc1nc(O[C@H]2CC[C@](C)(O)CC2)c2cc[nH]c2n1`, the IC50 with CAL-51 [1] is 69 nM; in series [3] it was 0.6 nM.
With `CC(=O)O[C@@]12CO[C@@H]1C[C@H](O)[C@@]1(C)C(=O)[C@H](O)C3=C(C)[C@@H](OC(=O)[C@H](O)[C@@H](NC(=O)OC(C)(C)C)c4ccccc4)C[C@@](O)([C@@H](OC(=O)c4ccccc4)[C@H]21)C3(C)C` [DOCETAXEL ANHYDROUS], the Activity in series [9] is on record as 20%. Moreover, the inhibition in vivo at 5 mg/kg in the series with CAL-51 [10] stood at 61%.
On to `COc1cc(C(=O)N(C)C)ccc1Nc1nc(OC2COC2)c2cc[nH]c2n1`, for which the IC50 is 1960 nM with CAL-51 [1] and 7.2 nM in series [3].
For `COc1cc(C(=O)N(C)C)ccc1Nc1nc(OC(C)C)c2cc[nH]c2n1`, the figures for the IC50 (with CAL-51 [1]; in [3]) were 1260 nM and 3.2 nM, respectively.
In the same order, the values of `COc1cc(C(=O)N(C)C)ccc1Nc1nc(OC2CCCCC2)c2cc[nH]c2n1` are 190 nM and 1.3 nM.
For the molecule `COc1cc(N2CCC(C)(O)CC2)ccc1Nc1nc(O[C@H]2CCOC(C)(C)C2)c2cc[nH]c2n1`, the half-inhibitory concentration (IC50) in the series on CAL-51 [1] was 71 nM. In addition, the area under the curve (AUC) in [2] turned out to be 11 µM·h.
Regarding `COc1cc(C(=O)N(C)C)ccc1Nc1nc(OC2CCCC2)c2cc[nH]c2n1`, the results for the concentration for half-maximal inhibition (IC50) (in the series with CAL-51 [1]; in [3]) were 497 nM and 1.3 nM, respectively.
`CNC(=O)c1ccc(Nc2nc(OC3CCCC3)c3c(-c4ccc5nc(C)oc5c4)c[nH]c3n2)c(OC)c1` came in with a bioavailability in [11] of 0.9%.
On to `COc1cc(N2CCOCC2)ccc1Nc1nc(O[C@H]2CCOC(C)(C)C2)c2cc[nH]c2n1`, for which the IC50 in the series with CAL-51 [1] is 53 nM. Further, the area under the curve (AUC) in series [2] turned out to be 14.7 µM·h.
As to `COc1cc(C(=O)N(C)C)ccc1Nc1nc(O[C@H]2CCOC(C)(C)C2)c2cc[nH]c2n1`, the IC50 was 131 nM with CAL-51 [1] and 1 nM in series [3]. In addition, the AUC in series [2] was 30 µM·h.
In the case of `COc1cc(C(=O)N2CCOCC2)ccc1Nc1nc(O[C@H]2CCOC(C)(C)C2)c2cc[nH]c2n1`, the IC50 in the series on CAL-51 [1] came to 406 nM.
Take `C[C@@H](Oc1cc(C(=O)N(C)C)ccc1Nc1nc(O[C@H]2CC[C@@](C)(O)CC2)c2cc[nH]c2n1)C(F)(F)F`: in the series with CAL-51 [1], the concentration for half-maximal inhibition (IC50) is 24 nM. The same molecule showed an AUC in series [2] of 30 µM·h.
